Data reported in ChEMBL document CHEMBL1138831, “Computer-assisted design of selective imidazole inhibitors for cytochrome p450 enzymes” (J Med Chem, 2004).

What was measured:
[1] = target: T1, Camphor 5-monooxygenase (Pseudomonas putida, UniProt P00183); experiment: Inhibition of wild type cytochrome P450cam expressed in Escherichia coli
T1 sequence (P00183 whole entry): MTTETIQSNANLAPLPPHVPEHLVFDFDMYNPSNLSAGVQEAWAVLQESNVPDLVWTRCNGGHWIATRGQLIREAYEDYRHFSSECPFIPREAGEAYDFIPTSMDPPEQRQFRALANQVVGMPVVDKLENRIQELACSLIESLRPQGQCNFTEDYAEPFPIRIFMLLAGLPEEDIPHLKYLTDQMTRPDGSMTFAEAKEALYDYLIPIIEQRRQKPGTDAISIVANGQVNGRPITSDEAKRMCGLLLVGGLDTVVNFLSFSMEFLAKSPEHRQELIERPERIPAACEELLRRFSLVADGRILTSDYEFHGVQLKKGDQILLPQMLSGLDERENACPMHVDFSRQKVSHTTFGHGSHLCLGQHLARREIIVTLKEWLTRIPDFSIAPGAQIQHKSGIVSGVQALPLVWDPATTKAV

[2] = target: T1, Camphor 5-monooxygenase; experiment: Inhibition of wild type cytochrome P450cam expressed in Escherichia coli at 1 mM
Outline: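 Camphor-depleted enzyme in 100 mM potassium phosphate, with inhibitor at 1 mM added in DMSO (≤3% of volume). Incubated 15 min at 20 °C, then quenched with CH2Cl2 containing 2 mM β-thujone internal standard. Turnover was taken from the GC product/starting-material ratio and expressed as percent inhibition.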

[3] = target: T2, Camphor 5-monooxygenase (Pseudomonas putida, UniProt P00183, L244A); experiment: Inhibition of L244A mutant cytochrome P450cam expressed in Escherichia coli
Outline: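 Camphor-depleted enzyme at 20 nM in 100 mM potassium phosphate, with inhibitor at varying amounts added in DMSO (≤3% of volume). Incubated 15 min at 20 °C, then quenched with CH2Cl2 containing 2 mM β-thujone internal standard. Product/starting-material ratio was measured by GC to give turnover, and IC50 was fitted with a Langmuir isotherm.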

[4] = target: T1, Camphor 5-monooxygenase; experiment: Binding constant for wild type cytochrome P450cam expressed in Escherichia coli; conditions: read-out: Ks
Outline: (§1)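 Camphor stripped from the enzyme by two elutions with 100 mM sodium phosphate over a size-exclusion column, leaving low-spin water-bound heme. 0.5 μM protein in 100 mM potassium phosphate at 37 °C, measured by difference UV spectroscopy. The 416 nm trough to 424 nm peak absorbance difference was fitted by nonlinear regression to ΔA = ΔAmax[I]/(Ks+[I]).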

[5] = target: T2, Camphor 5-monooxygenase; experiment: Binding constant for L244A mutant cytochrome P450cam expressed in Escherichia coli; conditions: read-out: Ks; outline: as §1

`c1ccc(Cn2ccnc2)cc1` [BENZYLIMIDAZOLE] was tested, and the IC50 [1] was 16 µM.
Work on `CC(C)(C)Cc1cncn1C1CC1` yielded an inhibition at 1000 µM [2] of 80% and an IC50 [3] of 129 µM.
`CCCc1cncn1CC1CC1` was tested, and the inhibition at 1000 µM [2] was 60% and the IC50 [3] was 36 µM.
In the case of `c1cn(CC2CC2)cn1`, the IC50 [1] is reported as 4 µM.
For `c1cn(CC2CCCCC2)cn1`, the IC50 [1] was 1.5 µM.
For `CC(=O)N1CCN(c2ccc(OC[C@@H]3CO[C@@](Cn4ccnc4)(c4ccc(Cl)cc4Cl)O3)cc2)CC1` [KETOCONAZOLE], the Kd [4] was 0.5 µM and the Kd [5] was 0.6 µM.
With `CCCc1cncn1C1CCCC1` the inhibition at 1000 µM [2] was 60% and the IC50 [3] was 6.5 µM.
Work on `CC(C)Cc1cncn1CC1CC1` yielded an inhibition at 1000 µM [2] of 20% and an IC50 [3] of 10.1 µM.
`CCC(CC)Cn1ccnc1` showed an IC50 [1] of 0.8 µM.
In the case of `c1ccc(Cn2cncc2C2CC2)cc1`, the inhibition at 1000 µM [2] is reported as 30% and the IC50 [3] is reported as 41 µM.
